ChEMBL document CHEMBL3804792, “Discovery and analgesic evaluation of 8-chloro-1,4-dihydropyrido[2,3-b]pyrazine-2,3-dione as a novel potent d-amino acid oxidase inhibitor” (Eur J Med Chem, 2016)
pIC50: −log10 of the molar value. The source made the active and inactive calls.

Columns and labels:
[1] = biological target: D-amino-acid oxidase (Sus scrofa, UniProt P00371); experiment: Inhibition of DAAO in porcine kidney homogenate using D-alanine as substrate assessed as pyruvate production incubated for 5 mins by microplate reader analysis
D-amino-acid oxidase (Sus scrofa, UniProt P00371), sequence (P00371 whole entry): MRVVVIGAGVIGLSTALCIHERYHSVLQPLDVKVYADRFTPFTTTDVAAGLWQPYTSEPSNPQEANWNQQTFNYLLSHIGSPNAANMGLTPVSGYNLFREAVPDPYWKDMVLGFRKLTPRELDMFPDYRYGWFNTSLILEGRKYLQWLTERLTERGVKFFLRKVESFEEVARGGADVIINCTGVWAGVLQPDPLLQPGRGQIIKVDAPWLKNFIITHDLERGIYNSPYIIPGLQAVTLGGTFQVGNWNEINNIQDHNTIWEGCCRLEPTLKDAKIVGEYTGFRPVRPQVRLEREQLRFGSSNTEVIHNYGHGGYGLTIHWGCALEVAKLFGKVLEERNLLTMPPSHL

[2] = biological target: D-amino-acid oxidase (Rattus norvegicus, UniProt O35078); experiment: Inhibition of rat spinal DAAO using D-alanine as substrate assessed as pyruvate production incubated for 60 mins by microplate reader analysis
D-amino-acid oxidase (Rattus norvegicus, UniProt O35078), sequence (O35078 whole entry): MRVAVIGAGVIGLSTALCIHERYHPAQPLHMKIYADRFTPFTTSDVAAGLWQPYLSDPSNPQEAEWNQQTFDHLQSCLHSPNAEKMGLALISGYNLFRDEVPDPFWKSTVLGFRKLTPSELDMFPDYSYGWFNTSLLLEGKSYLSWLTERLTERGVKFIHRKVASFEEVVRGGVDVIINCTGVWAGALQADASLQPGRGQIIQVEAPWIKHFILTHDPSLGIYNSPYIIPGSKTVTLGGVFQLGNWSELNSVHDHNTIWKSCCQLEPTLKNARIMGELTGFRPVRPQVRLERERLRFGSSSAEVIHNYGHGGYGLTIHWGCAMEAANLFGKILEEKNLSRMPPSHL

[3] = biological target: D-amino-acid oxidase (Homo sapiens, UniProt P14920); experiment: Inhibition of human recombinant DAAO using D-alanine as substrate assessed as pyruvate production incubated for 60 mins by microplate reader analysis
D-amino-acid oxidase (Homo sapiens, UniProt P14920), sequence (P14920 whole entry): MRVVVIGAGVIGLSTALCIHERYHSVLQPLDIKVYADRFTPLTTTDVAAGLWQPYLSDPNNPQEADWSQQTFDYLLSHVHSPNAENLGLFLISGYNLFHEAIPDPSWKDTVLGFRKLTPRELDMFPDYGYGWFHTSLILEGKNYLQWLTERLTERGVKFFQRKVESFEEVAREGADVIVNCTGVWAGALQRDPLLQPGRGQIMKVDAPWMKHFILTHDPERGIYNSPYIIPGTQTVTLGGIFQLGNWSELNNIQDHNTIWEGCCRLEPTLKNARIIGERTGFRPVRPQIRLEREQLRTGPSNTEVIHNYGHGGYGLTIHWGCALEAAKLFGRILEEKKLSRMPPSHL

[4] = tested on: Mus musculus; experiment: Attenuation of morphine analgesic tolerance in Swiss mouse assessed as latency of licking/biting/jumping at 10 ug, it bid coadministered with morphine at 12 hr intervals for 7 days by hot-plate test; type: functional, organism-based
Summary of the method: (§1)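 Swiss mice (n = 6 per group) received intrathecal saline, morphine, or compound (10 µg) plus morphine twice daily, 12 h apart, for 7 days. On day 8, a single intrathecal saline or compound dose was given 15 min before saline or morphine challenge. Hot plate at 55 ± 0.1 °C with 40 s cut-off; lick/bite/jump latency read before and 0.5, 1, 2 h after injection on days 1, 3, 5, 7, 8. AUC0–2 h analysed by two-way ANOVA with Student-Newman-Keuls test.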

[5] = tested on: Rattus norvegicus; experiment: Analgesic activity in Wistar rat assessed as inhibition of NMDA-induced pain at 10 ug, it administered 30 mins prior to NMDA challenge measured for 10 mins; type: functional, organism-based
Summary of the method: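 Male Wistar rats with lumbar intrathecal PE-10 catheters, placement checked by lidocaine-induced hind-limb paralysis; n = 6 per group. Intrathecal saline, MK-801 or compound 30 min before intrathecal NMDA (5 nmol). Scratching, biting and licking duration recorded for 10 min; means ± S.E.M., one-way ANOVA with Student-Newman-Keuls test versus saline.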

[6] = tested on: Mus musculus; experiment: Analgesic activity in sc dosed Swiss mouse assessed as inhibition of formalin-induced tonic pain administered 30 mins prior to formalin challenge measured from 20 to 40 mins relative to normal saline control; type: functional
Summary of the method: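 Male Swiss mice, n = 6 per group. Dosed s.c. at 0.3-30 mg/kg in saline (10 mL/kg) 30 min before 10 µL of 5% formalin s.c. into the dorsal right hindpaw. Licking/biting time was pooled over 20-40 min as tonic pain. Values compared with saline control. Emax and ED50 taken from the dose-response. One-way ANOVA with Student-Newman-Keuls test.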

[7] = Apparent oral bioavailability in Swiss mouse at 10 mg/kg administered as oral gavage; type: ADME, organism-based; conditions: in vivo, read-out: Fapp
[8] = tested on: Mus musculus; experiment: Reversal of morphine analgesic tolerance in 10 ug, it BID for 7 days morphine pre-treated Swiss mouse assessed as latency of licking/biting/jumping at 10 ug, it administered as single bolus injection 15 mins prior to morphine challenge on day 8 by hot-plate test; type: functional, organism-based; summary of the method: as §1
[9] = tested on: Rattus norvegicus; experiment: Analgesic activity in it dosed Wistar rat assessed as inhibition of formalin-induced paw flinch response in tonic phase administered as bolus injection 30 mins prior to formalin challenge measured from 10 to 90 mins relative to normal saline control; type: functional
Summary of the method: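 Intrathecally catheterised male Wistar rats, n = 6 per group. A bolus of 0.1-3 µg was given intrathecally 30 min before 50 µL of 5% formalin s.c. into the dorsal right hindpaw. Flinches counted in 1-min epochs at 10-min intervals over 90 min. […] Saline (10 µL) group as control.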

[10] = species on record: Rattus norvegicus; experiment: Analgesic activity in Wistar rat spinal nerve ligation-induced neuropathic pain model assessed as reduction in heat hyperalgesia assessed as increase in ipsilateral paw withdrawal response at 30 ug, it measured after 1 hr; type: functional
Summary of the method: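 Spinal nerve-ligated male Wistar rats, intrathecally catheterised; only those with ipsilateral withdrawal threshold <8 g were used. After intrathecal dosing, radiant heat was applied to the plantar hind paw and withdrawal latency read, cut-off 20 s. Each paw tested three times at 10-min intervals and averaged. n = 6. Read at 0.5, 1, 2 and 4 h.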

[11] = tested on: Rattus norvegicus; experiment: Analgesic activity in Wistar rat assessed as inhibition of formalin-induced paw flinch response in acute phase up to 3 ug, it administered as bolus injection 30 mins prior to formalin challenge measured within 10 mins relative to normal saline control; type: functional, organism-based
Summary of the method: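 Intrathecally catheterized male Wistar rats (n = 6 per group) got a bolus of saline (10 µL) or compound (0.1–3 µg) 30 min before 50 µL 5% formalin sc into dorsal right hindpaw. Flinches counted in 1-min epochs every 10 min for 90 min; acute phase is the first 10 min. Compared with saline by one-way ANOVA and Student-Newman-Keuls test.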

[12] = species on record: Rattus norvegicus; experiment: Effect on contralateral paw withdrawal in Wistar rat spinal nerve ligation-induced neuropathic pain model at 30 ug, it measured after 0.5 to 4 hrs; type: ADME, organism-based; conditions: in vivo, icv_or_intrathecal
Summary of the method: (§2)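 Spinal nerve-ligated male Wistar rats, included only with ipsilateral withdrawal threshold < 8 g and no major impairment, dosed intrathecally. Mechanical thresholds (von Frey monofilaments on a metal grid) and radiant-heat paw withdrawal latency (20 s cut-off, mean of three trials 10 min apart) measured on both paws before and 0.5, 1, 2, 4 h after dosing. Thresholds converted to % MPE; two-way ANOVA.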

[13] = tested on: Mus musculus; experiment: Analgesic activity in Swiss mouse assessed as inhibition of formalin-induced tonic pain at 10 mg/kg administered as oral gavage 30 mins prior to formalin challenge measured from 20 to 40 mins relative to normal saline control; type: functional; set-up: scale not given: the % may be the effect or the level left
Summary of the method: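 Fasted male Swiss mice (18-22 g), n = 6. Dosed 10 mg/kg by oral gavage 30 min before 10 µL of 5% formalin in 0.9% saline injected s.c. into the dorsal right hindpaw. Licking/biting duration was scored manually and pooled over 20-40 min as tonic pain. Drug dissolved in normal saline at pH 7.3-7.5. Compared with a saline control group.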

[14] = species on record: Rattus norvegicus; experiment: Analgesic activity in Wistar rat spinal nerve ligation-induced neuropathic pain model assessed as reduction in mechanical allodynia assessed as increase in ipsilateral paw withdrawal response at 30 ug, it measured after 0.5 to 4 hrs; type: functional, organism-based; summary of the method: as §2
[15] = tested on: Mus musculus; experiment: Analgesic activity in Swiss mouse assessed as inhibition of formalin-induced acute pain at 0.3 to 10 mg/kg, sc administered 30 mins prior to formalin challenge measured within 5 mins relative to normal saline control; type: functional, organism-based
Summary of the method: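 Male Swiss mice (18e22 g), n = 6 per group; saline (10 mL/kg) or compound sc 30 min before 10 µL 5% formalin in 0.9% saline sc into dorsal right hindpaw. Licking/biting duration manually pooled over 0–5 min (acute phase) and compared with saline group; one-way ANOVA with Student-Newman-Keuls post-hoc test.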

[16] = species on record: Rattus norvegicus; experiment: Analgesic activity in Wistar rat spinal nerve ligation-induced neuropathic pain model assessed as reduction in heat hyperalgesia assessed as increase in ipsilateral paw withdrawal response at 30 ug, it measured after 0.5 to 4 hrs; type: functional, organism-based; summary of the method: as §2
[17] = species on record: Rattus norvegicus; experiment: Analgesic activity in Wistar rat spinal nerve ligation-induced neuropathic pain model assessed as reduction in mechanical allodynia assessed as increase in ipsilateral paw withdrawal response at 30 ug, it measured after 1 hr; type: functional
Summary of the method: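 Spinal nerve-ligated male Wistar rats, intrathecally catheterised; only rats with threshold <8 g and no major impairment were included. After intrathecal dosing, ipsilateral hind-limb withdrawal threshold to monofilaments was measured on a metal grid after ≥30 min acclimation, at 0.5, 1, 2 and 4 h. n = 6. Results converted to %MPE against baseline.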

[18] = tested on: Rattus norvegicus; experiment: Analgesic activity in Wistar rat assessed as inhibition of NMDA-induced pain at 0.1 ug, it administered 30 mins prior to NMDA challenge measured for 10 mins; type: functional
Summary of the method: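 Male Wistar rats (180-250 g), n = 6 per group, with intrathecal lumbar PE-10 catheters checked by lidocaine paralysis. Dosed 0.1 µg intrathecally 30 min before 5 nmol NMDA given intrathecally. Duration of scratching, biting and licking recorded for 10 min immediately after NMDA. Saline (10 µL) group as control. One-way ANOVA with Student-Newman-Keuls test.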

Structure (SMILES)	pIC50 [1]	further results
O=c1[nH]c2ncc(Br)c(Cl)c2[nH]c1=O	6.32	
CC(C)Oc1ccnc2[nH]c(=O)c(=O)[nH]c12	< 4.00	
COc1ccc2nc(O)c(O)nc2n1	< 4.00	
Cc1cnc2nc(O)c(O)nc2c1	4.44	
O=c1[nH]c2ncc(Br)c(Br)c2[nH]c1=O	6.28	
O=c1[nH]c2nccc(Oc3ccccc3)c2[nH]c1=O	< 3.00	
Cc1c(Cl)cnc2nc(O)c(O)nc12	6.59	pIC50 [2]: 5.38; pIC50 [3]: 5.95
O=c1[nH]c2nccc(C(F)(F)F)c2[nH]c1=O	6.28	
O=c1[nH]c2nccc(Br)c2[nH]c1=O	6.66	pIC50 [2]: 5.65; pIC50 [3]: 5.65
Oc1nc2cc(C(F)(F)F)cnc2nc1O	4.64	
O=c1[nH]c2nccc(OCc3ccccc3)c2[nH]c1=O	< 3.52	
Cc1ccc2nc(O)c(O)nc2n1	4.75	
O=c1[nH]c2ccc(OCCc3ccccc3)nc2[nH]c1=O	< 3.52	
O=c1[nH]c2ncc(Cl)c(Br)c2[nH]c1=O	6.62	pIC50 [2]: 5.10; pIC50 [3]: 5.86
O=c1[nH]c2ccc(OCc3ccccc3)nc2[nH]c1=O	< 3.52	
O=c1[nH]c2ncc(Cl)c(Cl)c2[nH]c1=O	6.19	
O=c1[nH]c2nccc(Cl)c2[nH]c1=O	6.74	Activity [4]: Active; pIC50 [2]: 6.85; Activity [5]: inactive; Activity [6]: Dose-dependent effect; ED50 [6]: 1.8 mg/kg; Emax [6]: 49%; pIC50 [3]: 6.68; bioavailability [7]: 30%; Activity [8]: Active; Activity [9]: Dose-dependent effect; ED50 [9]: 0.25 µg; Emax ([9]; Rattus norvegicus, Wistar): 67.1%; MPE [10]: 80.8%; Activity [11]: inactive; Activity [12]: Non-toxic; Activity [13]: 30%; Activity [14]: Active; Activity [15]: inactive; Activity [16]: Active; MPE [17]: 54.4%
CCc1ccnc2[nH]c(=O)c(=O)[nH]c12	5.62	

Structure (SMILES)	pIC50 [1]	further results
Cc1c(F)cnc2[nH]c(=O)c(=O)[nH]c12	6.82	pIC50 [2]: 6.82; pIC50 [3]: 6.47
COc1ccnc2[nH]c(=O)c(=O)[nH]c12	4.07	
Oc1nc2ccccc2nc1O	4.47	
CCOc1ccnc2[nH]c(=O)c(=O)[nH]c12	< 4.00	
Oc1nc2ccc(Cl)nc2nc1O	4.69	
Cc1ccnc2[nH]c(=O)c(=O)[nH]c12	6.20	
Oc1nc2cccnc2nc1O	5.24	
Cc1c(Br)cnc2nc(O)c(O)nc12	6.40	
Oc1nc2cc(Cl)cnc2nc1O	5.17	
O=C(O)c1cnc2[nH]c(=O)c(=O)[nH]c2c1	< 3.00	
O=c1[nH]c2nccc(OCCCc3ccccc3)c2[nH]c1=O	< 3.52	
C[C@]12N[C@H](Cc3ccccc31)c1ccccc12 [DIZOCILPINE]		inhibition (INH) [18]: 80%
O=c1[nH]c2nccc(OCCc3ccccc3)c2[nH]c1=O	< 3.52	
Oc1nc2cc(Br)cnc2nc1O	4.91	
CCOc1ccc2[nH]c(=O)c(=O)[nH]c2n1	< 4.00	
O=c1[nH]c2cc(F)cnc2[nH]c1=O	6.34	
COC(=O)c1cnc2[nH]c(=O)c(=O)[nH]c2c1	< 3.00	
Oc1noc2cc(Cl)ccc12	6.68	pIC50 [2]: 7.05
